Results from different studies.
Each line is one published result; the experiments were not run side by side.
Target: Cyclin-dependent kinase 17 (CDK17, Homo sapiens, UniProt Q00537)

SMILES	observed	method	concentration	remaining binding
c1cnn2ncc(-c3ccnc(N4CCC45COC5)n3)c2c1	binding		1 µM	87%
C[C@@H](c1ccc(-n2cnc3c(N)ncnc32)cc1)N1CCc2nn(C)c(Cc3ccccc3)c2C1=O	binding	competition with immobilised ligand	0.1 µM	91%
COc1cnc(Nc2cccc(S(N)(=O)=O)c2)nc1N1CCN(c2ccccc2)CC1	binding	competition with immobilised ligand	1 µM	100%
CN(C)C(=O)Cn1cc(-c2nc(C3(c4ccc(-c5cnc(N)nc5)cc4)CC3)no2)cn1	cell-free assay	competition with immobilised ligand	1 µM	100%
CNC(=O)[C@@H]1CC[C@@H](n2c(-c3ccc4cnccc4c3)nc3ccc(C(=O)NCc4cccc(C(N)=O)c4)cc32)C1	binding	competition with immobilised ligand	1 µM	93%
CN(C)c1nccc(-c2cnc3ncccn23)n1	binding		1 µM	84%
Cc1noc([C@H]2C[C@@H](c3ccc(C(F)(F)F)cc3)CN(C(=O)N3CCS(=O)(=O)C3)C2)n1	cell-free assay	competition with immobilised ligand	1 µM	100%
O=C(c1ccc(Nc2nccc(-c3cc4ccccc4s3)n2)cc1)N1CCC(N2CCCC2)CC1	binding	competition with immobilised ligand	1 µM	64%
C=CC(=O)N1CCC(C(=O)NCC(=O)N2CCN(c3nc(-c4cnc(N)nc4C(F)F)nc(N4CCOCC4)n3)CC2)CC1	binding	competition with immobilised ligand	1 µM	89%
O=C(c1ccc(Nc2ncc(Cl)c(-c3ccc(Cl)s3)n2)cc1)N1CCC(N2CCCC2)CC1	binding	competition with immobilised ligand	1 µM	1.8%
COc1cccc(CNC(=O)c2nc3scc(COCc4ccc(C(=O)O)cc4)c3c(=O)[nH]2)c1	cell-free assay	competition with immobilised ligand	1 µM	87.8%
c1cncc(-c2cccc(Nc3nccc(NC4CCCCC4)n3)c2)c1	binding	competition with immobilised ligand	10 µM	72%
CN(c1nccc(-c2cnn3ncccc23)n1)C1CC1	binding		1 µM	100%
O=C(NCCCN1CCOCC1)c1ccc(Nc2nccc(-c3cc4ccccc4s3)n2)cc1	binding	competition with immobilised ligand	1 µM	63%
CN(C)c1nccc(-c2cnn3ncccc23)n1	binding		1 µM	100%
Cc1c(NC(=O)c2cc(C(N)=O)nc3cc(F)ccc23)c(C(F)(F)F)nn1Cc1ccc(C(C)(C)C)cc1	cell-free assay	competition with immobilised ligand	1 µM	100%
CN(C)c1ncc(F)c(-c2cnn3ncccc23)n1	binding		1 µM	97%
CN1CCN(c2cnc3c(C4CCN(C(=O)c5ccc(OC(F)(F)F)cc5N)CC4)ncnc3c2)CC1	cell-free assay	competition with immobilised ligand	1 µM	93%
N[C@H]1CCN(c2nccc(-c3cnn4ncccc34)n2)C1	binding		1 µM	100%
C[C@@H]1CN(c2cc(-c3n[nH]c4ccc(OC5(C)CC5)cc34)ncn2)C[C@H](C)O1	cell-free assay	competition with immobilised ligand	0.1 µM	89%
O=C(NCC1CCOCC1)c1n[nH]cc1NC(=O)c1c(F)cccc1F	binding	competition with immobilised ligand	1 µM	66%
